In brackets after ≈: the same amount, converted by molar mass. Activity calls are given as the source filed them. The calls are words filed in the database; no cut-off is given here.
Columns and labels:
[1] = Activity of AAC(3)-4 (unknown origin)/Serratia marcescens AAC(6')-2d assessed as compound conversion to 3'-acetylated product incubated for 20 hrs by TLC analysis
[2] = Activity of AAC(3)-4 (unknown origin) assessed as compound acetylation activity by Ellman's method
[3] = tested on: Escherichia coli; test: Antibacterial activity against Escherichia coli MC1061 by microdilution method; assay type: functional
Outline: (§1)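 Broth microdilution MIC, in μg/mL, against a panel of Gram-positive and Gram-negative strains. Run at least in duplicate.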

[4] = Hemolytic activity against mouse RBC at 500 ug/ml after 60 mins; assay type: ADME, cell-based, Erythrocyte; conditions: red blood cells, read-out: Activity
[5] = tested on: Candida albicans; test: Antifungal activity against azole-resistant Candida albicans ATCC 10231 after 48 hrs in presence of posaconazole by checkerboard microdilution assay; assay type: functional; conditions: ATCC 10231, 48 h
Outline: (§2)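 Checkerboard combinations of the aminoglycoside amphiphile with posaconazole against yeast strains, run in duplicate. Each agent's MIC is taken alone and in combination. The fractional inhibitory concentration index (FICI) is calculated to classify the interaction.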

[6] = tested on: Candida albicans; test: Antifungal activity against azole-susceptible Candida albicans ATCC MYA-2876 after 48 hrs by microbroth dilution method; assay type: functional; conditions: ATCC MYA-2876, 48 h
Outline: (§3)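 Yeast MIC by broth microdilution, run in duplicate. The aminoglycoside compounds are read as MIC-0 (complete inhibition). Azoles are read as MIC-2 (50% inhibition).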

[7] = Activity of Mycobacterium tuberculosis AAC(2')-1c/AAC(3)-4 (unknown origin)/Serratia marcescens AAC(6')-2d (unknown origin) assessed as compound conversion to 3'-monoacetylated product incubated for 20 hrs by TLC analysis
[8] = tested on: Listeria monocytogenes; test: Antibacterial activity against Listeria monocytogenes ATCC 19115 by microdilution method; assay type: functional
Outline: (§4)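 Broth microdilution MIC against the named bacterial strain, reported in μg/mL; each determination run at least in duplicate.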

[9] = Cytotoxicity against human BEAS2B cells after 24 hrs by resazurin assay; assay type: cell-based, BEAS-2B; conditions: Homo sapiens, BEAS-2B
[10] = tested on: Enterobacter cloacae; test: Antibacterial activity against Enterobacter cloacae ATCC 13047 by microdilution method; assay type: functional; outline: as §4
[11] = tested on: Candida albicans; test: Antifungal activity against azole-resistant Candida albicans ATCC 90819 after 48 hrs in presence of posaconazole by checkerboard microdilution assay; assay type: functional; conditions: ATCC 90819, 48 h; outline: as §2
[12] = tested on: Pseudomonas aeruginosa; test: Antibacterial activity against Pseudomonas aeruginosa ATCC 27853 by microdilution method; assay type: functional; outline: as §4
[13] = tested on: Staphylococcus aureus; test: Antibacterial activity against methicillin-resistant Staphylococcus aureus by microdilution method; assay type: functional; outline: as §1
[14] = tested on: Salmonella enterica; test: Antibacterial activity against Salmonella enterica ATCC 14028 by microdilution method; assay type: functional; outline: as §4
[15] = tested on: Candida albicans; test: Antifungal activity against azole-susceptible Candida albicans ATCC MYA-2876 after 48 hrs in presence of posaconazole by checkerboard microdilution assay; assay type: functional; conditions: ATCC MYA-2876, 48 h; outline: as §2
[16] = tested on: Candida albicans; test: Antifungal activity against azole-resistant Candida albicans MYA-1003 after 48 hrs in presence of posaconazole by checkerboard microdilution assay; assay type: functional; conditions: MYA-1003, 48 h; outline: as §2
[17] = tested on: Candida albicans; test: Antifungal activity against azole-resistant Candida albicans MYA-1003 after 48 hrs by microbroth dilution method; assay type: functional; conditions: MYA-1003, 48 h; outline: as §3
[18] = tested on: Candida albicans; test: Antifungal activity against azole-susceptible Candida albicans ATCC MYA-2310 after 48 hrs in presence of posaconazole by checkerboard microdilution assay; assay type: functional; conditions: ATCC MYA-2310, 48 h; outline: as §2
[19] = tested on: A549; test: Cytotoxicity against human A549 cells after 24 hrs by resazurin assay; assay type: cell-based; conditions: Homo sapiens, A549, 24 h
[20] = tested on: Candida albicans; test: Antifungal activity against azole-resistant Candida albicans ATCC 64124 after 48 hrs in presence of posaconazole by checkerboard microdilution assay; assay type: functional; conditions: ATCC 64124, 48 h; outline: as §2
[21] = tested on: Klebsiella pneumoniae; test: Antibacterial activity against Klebsiella pneumoniae ATCC 27736 by microdilution method; assay type: functional; outline: as §4
[22] = tested on: Candida albicans; test: Antifungal activity against azole-resistant Candida albicans ATCC 64124 after 48 hrs by microbroth dilution method; assay type: functional; conditions: ATCC 64124, 48 h; outline: as §3
[23] = tested on: Candida albicans; test: Antifungal activity against azole-resistant Candida albicans ATCC 64124 at sub-MIC measured over 24 hrs by time-kill assay; assay type: functional, organism-based
Outline: (§5)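 Time-kill assay on C. albicans ATCC 64124 cultures exposed to test compound at 1/2 MIC, MIC and higher concentrations. Amphotericin B at 1 μg/mL and a no-drug culture serve as controls. CFU are counted at intervals over 24 h.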

[24] = tested on: Candida albicans; test: Antifungal activity against azole-resistant Candida albicans ATCC 64124 assessed as cell membrane permeabilization at twice the MIC after 1 hr by propidium iodide-staining based fluorescence microscopic analysis (reference value: <2%); assay type: functional
[25] = tested on: Serratia marcescens; test: Activity of Serratia marcescens AAC(6')-2d assessed as compound acetylation activity by Ellman's method
[26] = tested on: Bacillus subtilis; test: Antibacterial activity against Bacillus subtilis 168 by microdilution method; assay type: functional; conditions: subsp. subtilis str. 168; outline: as §4
[27] = tested on: Candida albicans; test: Antifungal activity against azole-resistant Candida albicans MYA-1237 after 48 hrs in presence of posaconazole by checkerboard microdilution assay; assay type: functional; conditions: MYA-1237, 48 h; outline: as §2
[28] = tested on: Staphylococcus epidermidis; test: Antibacterial activity against Staphylococcus epidermidis ATCC 12228 by microdilution method; assay type: functional; outline: as §4
[29] = tested on: Acinetobacter baumannii; test: Antibacterial activity against Acinetobacter baumannii ATCC 19606 by microdilution method; assay type: functional; outline: as §4
[30] = tested on: Candida albicans; test: Antifungal activity against azole-resistant Candida albicans ATCC 64124 assessed as cell membrane permeabilization at 1 times MIC after 1 hr by propidium iodide-staining based fluorescence microscopic analysis (reference value: <2%); assay type: functional
[31] = tested on: Mycobacterium tuberculosis; test: Activity of Mycobacterium tuberculosis AAC(2')-1c assessed as compound acetylation activity by Ellman's method
[32] = tested on: Candida albicans; test: Antifungal activity against azole-resistant Candida albicans ATCC 64124 at MIC measured after 6 hrs by time-kill assay; assay type: functional; outline: as §5
[33] = tested on: Candida albicans; test: Antifungal activity against azole-susceptible Candida albicans ATCC MYA-2310 after 48 hrs by microbroth dilution method; assay type: functional; conditions: ATCC MYA-2310, 48 h; outline: as §3
[34] = Activity of Mycobacterium tuberculosis AAC(2')-1c/Serratia marcescens AAC(6')-2d assessed as compound conversion to 6'-monoacetylated product incubated for 20 hrs by TLC analysis
[35] = tested on: Staphylococcus aureus; test: Antibacterial activity against Staphylococcus aureus NRS383 (USA 200) by microdilution method; assay type: functional; outline: as §4
[36] = tested on: Candida albicans; test: Antifungal activity against azole-resistant Candida albicans MYA-1237 after 48 hrs by microbroth dilution method; assay type: functional; conditions: MYA-1237, 48 h; outline: as §3
[37] = tested on: Candida albicans; test: Antifungal activity against azole-resistant Candida albicans ATCC 64124 assessed as cell death after 12 hrs by time-kill assay; assay type: functional, organism-based; outline: as §5
[38] = tested on: Staphylococcus aureus; test: Antibacterial activity against Staphylococcus aureus NRS382 (USA 100) by microdilution method; assay type: functional; outline: as §4
[39] = tested on: Mycobacterium tuberculosis; test: Activity of Mycobacterium tuberculosis Eis assessed as compound acetylation activity by Ellman's method
[40] = Hemolytic activity against mouse RBC at 7.8 ug/ml after 60 mins; assay type: ADME, cell-based, Erythrocyte; conditions: red blood cells, read-out: Activity
[41] = Activity of Mycobacterium tuberculosis AAC(2')-1c/AAC(3)-4 (unknown origin) assessed as compound conversion to 3'-acetylated product incubated for 20 hrs by TLC analysis
[42] = tested on: Candida albicans; test: Antifungal activity against azole-resistant Candida albicans ATCC 90819 after 48 hrs by microbroth dilution method; assay type: functional; conditions: ATCC 90819, 48 h; outline: as §3
[43] = Activity of AAC(6')-1e/APH(2'')-1a (unknown origin) assessed as compound acetylation activity by Ellman's method
[44] = tested on: Candida albicans; test: Antifungal activity against azole-resistant Candida albicans ATCC 10231 after 48 hrs by microbroth dilution method; assay type: functional; conditions: ATCC 10231, 48 h; outline: as §3
[45] = tested on: Bacillus subtilis subsp. subtilis str. 168; test: Activity of Bacillus subtilis 168 APH(2'')-1a assessed as compound phosphorylation activity by Ellman's method
[46] = tested on: Staphylococcus aureus; test: Antibacterial activity against Staphylococcus aureus NRS385 (USA 300) by microdilution method; assay type: functional; outline: as §1
[47] = tested on: Aspergillus nidulans; test: Antifungal activity against Aspergillus nidulans ATCC 38163 after 48 hrs by microbroth dilution method; assay type: functional; conditions: ATCC 38163, 48 h
Outline: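 Filamentous fungus MIC by broth microdilution, run in duplicate. All compounds are read as MIC-0 (complete inhibition).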

With `CCCCCCCCCCCCCCSC[C@@H]1O[C@@H](O[C@@H]2[C@@H](O)[C@H](O[C@@H]3O[C@@H](CN)[C@H](O)[C@@H](O)[C@@H]3N)[C@@H](N)C[C@H]2N)[C@@H](O)[C@H](N)[C@H]1O` (stereo in doubt) as the compound, how does the Activity [1] read?
Its Activity is “Active”.

What about the Activity [2] of the same compound?
The Activity was “inactive”.

And the MIC [3]?
The MIC was > 128 µg/mL.

And the hemolysis at 1 h, 500 ug/ml [4]?
The hemolysis at 1 h, 500 ug/ml was 73%.

What about the MIC [5] of the same compound?
Its MIC is 4 µg/mL.

What about the MIC [6] of the same compound?
The MIC was 7.8 µg/mL (≈ 11.2 µM).

And the Activity [7]?
The Activity was “Active”.

And the MIC [8]?
The MIC was 0.5 µg/mL (≈ 0.718 µM).

What about the IC50 [9] of the same compound?
Its IC50 is > 62.5 µg/mL.

What about the MIC [10] of the same compound?
Its MIC is 128 µg/mL (≈ 184 µM).

What about the MIC [11] of the same compound?
Its MIC is 1 µg/mL.

What about the MIC [12] of the same compound?
Its MIC is 64 µg/mL (≈ 92 µM).

What about the MIC [13] of the same compound?
The MIC was 32 µg/mL (≈ 46 µM).

What about the MIC [14] of the same compound?
The MIC was 32 µg/mL (≈ 46 µM).

And the MIC [15]?
Its MIC is 1 µg/mL.

What about the MIC [16] of the same compound?
The MIC was 2 µg/mL.

What about the MIC [17] of the same compound?
The MIC was 7.8 µg/mL (≈ 11.2 µM).

And the MIC [18]?
The MIC was 1 µg/mL.

And the IC50 [19]?
Its IC50 is > 62.5 µg/mL.

And the MIC [20]?
The MIC was 1 µg/mL.

What about the MIC [21] of the same compound?
The MIC was > 128 µg/mL.

What about the MIC [22] of the same compound?
Its MIC is 7.8 µg/mL (≈ 11.2 µM).

And the Activity [23]?
The Activity was “Active”.

What about the Activity [24] of the same compound?
The Activity was 49%.

And the Activity [25]?
The Activity was “inactive”.

And the MIC [26]?
Its MIC is > 128 µg/mL.

What about the MIC [27] of the same compound?
The MIC was 1 µg/mL.

And the MIC [28]?
Its MIC is > 128 µg/mL.

And the MIC [29]?
Its MIC is > 128 µg/mL.

What about the Activity [30] of the same compound?
The Activity was 84%.

What about the Activity [31] of the same compound?
The Activity was “inactive”.

And the LCK [32]?
The LCK was “>=2”.

What about the MIC [33] of the same compound?
The MIC was 7.8 µg/mL (≈ 11.2 µM).

And the Activity [34]?
Its Activity is “Active”.

What about the MIC [35] of the same compound?
Its MIC is 8 µg/mL (≈ 11.5 µM).

And the MIC [36]?
Its MIC is 7.8 µg/mL (≈ 11.2 µM).

What about the Activity [37] of the same compound?
Its Activity is “Active”.

What about the MIC [38] of the same compound?
Its MIC is 32 µg/mL (≈ 46 µM).

And the Activity [39]?
The Activity was “inactive”.

What about the hemolysis at 1 h, 7.8 ug/ml [40] of the same compound?
The hemolysis at 1 h, 7.8 ug/ml was 15%.

What about the Activity [41] of the same compound?
The Activity was “Active”.

And the MIC [42]?
Its MIC is 15.6 µg/mL (≈ 22.4 µM).

What about the Activity [43] of the same compound?
Its Activity is “inactive”.

What about the MIC [44] of the same compound?
The MIC was 7.8 µg/mL (≈ 11.2 µM).

What about the Activity [45] of the same compound?
The Activity was “inactive”.

What about the MIC [46] of the same compound?
Its MIC is 16 µg/mL (≈ 23 µM).

What about the MIC [47] of the same compound?
Its MIC is ≤ 1.95 µg/mL.
